This is an account of results in ChEMBL document CHEMBL4513216, “Probing the Open Global Health Chemical Diversity Library for Multistage-Active Starting Points for Next-Generation Antimalarials” (ACS Infect Dis, 2020).

The nature of this data set: Toxicity liver stage against HepG2, at 10uM. It counts as cell-based. On the set-up: test concentration 10 uM, cell line HepG2-A16-CD81EGFP. The following applies: human, HepG2-A16-CD81EGFP cells; read-out: INHIBITION
Put shortly:
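Uninfected HepG2-A16-CD81EGFP cells, 3 × 10^3 per well, 1536-well, plated on prespotted compound at 10 μM final, parasite-free screening media added to match infected plates; puromycin 10 μM positive, DMSO 0.5% negative; run in parallel with 48 h PbLuc assay at 37 °C, 5% CO2; viability by CellTiter-Glo luminescence, normalized to controls.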
For `Cn1c(=O)c2c(c3ccccc31)OC(C)(C)CC2`, the cytotoxicity at 10 µM is 17.8%.

With `Cn1nnc(NCc2ccccc2OCc2ccc(Cl)cc2)n1`, the cytotoxicity at 10 µM worked out at 2.71%.

`COc1ccc(CN2CCCCCC2c2cccs2)c(O)c1` (stereo unspecified): the cytotoxicity at 10 µM is 3.6%.

For `Cn1ccnc1SC1CCc2ccccc2NC1=O` (stereo unspecified), the cytotoxicity at 10 µM is -8.75%.

For `CN(C)CC1CSCCCN1C(=O)c1cccc(C(F)(F)F)c1` (stereo unspecified), the cytotoxicity at 10 µM is -5.03%.

Turning to `CC(=O)N1Cc2nccn2CC(CNC(=O)c2cnccn2)C1` (stereo unspecified), the cytotoxicity at 10 µM was -144%.

In the case of `CCS(=O)(=O)N1CCCC2(CCCN2C(=O)c2cscn2)C1` (stereo unspecified), the cytotoxicity at 10 µM was found to be 8.25%.

Turning to `Cn1ccnc1C(=O)NCc1cc(=O)n2c(n1)CN(CC1CC1)CCC2`, the cytotoxicity at 10 µM turned out to be 13.8%.

In the case of `O=C(c1ccsc1)N1CCc2onc(CN3CCOCC3)c2C1`, the cytotoxicity at 10 µM came to 5.07%.

With `CCOCC(=O)N1CC[C@H]2OCC[C@@H](c3nnc(C)o3)[C@H]2C1`, the cytotoxicity at 10 µM was determined as 12%.

Consider `CC(C)NC(=O)C1CN(C(N)=O)Cc2ccnn2C1` (stereo unspecified), for which the cytotoxicity at 10 µM is -8.68%.

With `CC(C)N1CCN(C(=O)c2[nH]nnc2Nc2ccccc2F)CC1`, the cytotoxicity at 10 µM amounted to 6.36%.

On to `CCc1cc(=O)n(CC(=O)N2CCCC2)c(-c2ccccc2)n1`, for which the cytotoxicity at 10 µM is 7.25%.

Consider `CCn1cc(-c2nn3c(C(F)(F)F)nnc3s2)c(C)n1`, for which the cytotoxicity at 10 µM was 13.5%.

As to `CC(CNC(=O)c1cc(C2CC2)nc2c1cnn2C)Cn1cccn1` (stereo unspecified), the cytotoxicity at 10 µM was determined as 3.49%.

As to `COc1ccc(CCc2nnc(NC(=O)C3CC34CCC4)s2)cc1OC` (stereo unspecified), the cytotoxicity at 10 µM is -0.095%.

In the case of `Cc1nn(C)c(C)c1-c1ccc(=O)n(C(C)C(=O)NC(C)(C)C)n1` (stereo unspecified), the cytotoxicity at 10 µM was 5.75%.

Regarding `CC(=O)N1CCC(Cc2nccnc2-c2ccnn2C)CC1`, the cytotoxicity at 10 µM was -7.3%.

For the compound `O=C(O)c1ccc(=O)n(CC(c2ccc(Cl)cc2)N2CCOCC2)c1` (stereo unspecified), the cytotoxicity at 10 µM amounted to 2.91%.

On to `CCNC(=O)Nc1ncc(-c2cccnc2)s1`, for which the cytotoxicity at 10 µM amounted to 14.6%.

Regarding `Cc1ncc(CNC(=O)CCc2c(C)noc2C)c(C2CCCN2C)n1` (stereo unspecified), the cytotoxicity at 10 µM is -8.86%.

For the compound `CC(C)OCCS(=O)(=O)N1CCN(Cc2cccn2C)CC1`, the cytotoxicity at 10 µM was -17.3%.

As to `O=C(NCc1ccnc(OCC(F)(F)F)c1)NCC1COCCO1` (stereo unspecified), the cytotoxicity at 10 µM came to 1.81%.

In the case of `CC(C(=O)N1CCCC1)S(=O)(=O)Cc1noc(C(C)(C)C)n1` (stereo unspecified), the cytotoxicity at 10 µM is -1.1%.

`Cc1nccc(CNC(=O)NC(c2ncc(C)s2)C2CC2)n1` (stereo unspecified): the cytotoxicity at 10 µM was -0.898%.

`CCOCCN1CCN(c2ncccc2C#N)CC1CC` (stereo unspecified): the cytotoxicity at 10 µM was found to be 5.94%.

Turning to `O=C(NCC1CCS(=O)(=O)C1)N(Cc1ccccn1)C1CC1` (stereo unspecified), the cytotoxicity at 10 µM is -129%.

As for `CC(=O)N1CCC(NC(=O)Cc2nc3nc(C)cc(C)n3n2)CC1`, the cytotoxicity at 10 µM was 8.52%.

With `O=C(Nc1ccccn1)c1ccc(F)c(S(=O)(=O)NC2CC2)c1`, the cytotoxicity at 10 µM was 4.37%.

In the case of `CN(C)C1Cc2ccccc2N(S(=O)(=O)c2cccc(C#N)c2)C1` (stereo unspecified), the cytotoxicity at 10 µM came to 9.89%.

Consider `CCNC(=O)Cc1ccc(NC(=O)NC(CC)c2ccncc2)cc1` (stereo unspecified), for which the cytotoxicity at 10 µM was -3%.

For the compound `O=C(c1cc(Cl)c2c(c1)OCO2)N1CCN(c2cnccn2)CC1`, the cytotoxicity at 10 µM came to 6.76%.

With `Cc1ccccc1C(=O)NCC(O)c1ccc(F)c(F)c1` (stereo unspecified), the cytotoxicity at 10 µM was -10.1%.

As to `Cc1ccccc1-c1cc(NC(=O)NC2CC2)n(CCO)n1`, the cytotoxicity at 10 µM turned out to be 8.09%.

For `CCN(CC)c1ccc(NS(=O)(=O)c2cnn(CC)c2)cn1`, the cytotoxicity at 10 µM is 3.07%.

For `CC(NC(=O)Nc1nnc(-c2ccccn2)s1)C(=O)OC(C)(C)C` (stereo unspecified), the cytotoxicity at 10 µM was -6.87%.

Turning to `Cc1nnc2ccc(NCC3(N4CCCCC4)CCOCC3)nn12`, the cytotoxicity at 10 µM was -3.59%.

Consider `Cc1ccc(-c2ncc(CN3CCOC(c4ccco4)C3)s2)o1` (stereo unspecified), for which the cytotoxicity at 10 µM was 4.37%.

`CN(C)CC(NC(=O)c1ccn(C)c(=O)c1)c1ccccc1` (stereo unspecified): the cytotoxicity at 10 µM was -5.85%.

In the case of `CSc1ccc(NC(=O)COCc2ccccc2)nc1`, the cytotoxicity at 10 µM worked out at 7.01%.

For the compound `CN(C)C(=O)CN1CCN(c2cc(N3CCCC3CO)ncn2)CC1` (stereo unspecified), the cytotoxicity at 10 µM is -1.49%.

Turning to `CS(=O)(=O)NCCc1cccc2cccnc12`, the cytotoxicity at 10 µM is 18.3%.

On to `CS(=O)(=O)N1CCN(C(=O)c2[nH]c3ccc(Cl)cc3c2Cl)CC1`, for which the cytotoxicity at 10 µM turned out to be 24.6%.

For the compound `O=C(NCCc1nncn1C1CC1)c1cnn(Cc2ccccc2)c1`, the cytotoxicity at 10 µM is -2.36%.

For `CC(C)c1ocnc1C(=O)N1CCC(=O)Nc2cccnc21`, the cytotoxicity at 10 µM is 1.15%.

For the compound `CC(C)(C)CNC(=O)CNC(=O)C1CC1`, the cytotoxicity at 10 µM is -1.15%.

Take `Cc1cc(C)c(CNC(=O)NCc2nnc3n2CCCCC3)c(=O)[nH]1`: the cytotoxicity at 10 µM is -1.34%.

Take `Cc1noc(CNc2ccccc2N2CCCCC2)n1`: the cytotoxicity at 10 µM was -25.4%.

As for `COC(=O)c1cccc(S(=O)(=O)NC(=O)c2ccccc2F)c1`, the cytotoxicity at 10 µM turned out to be 5.79%.

For the compound `CCCn1c(O)nnc1SCC1OCCc2ccccc21` (stereo unspecified), the cytotoxicity at 10 µM amounted to 4.32%.

Regarding `CC(C)CC(C(=O)N1CCCSCC1)N1CCCCC1=O` (stereo unspecified), the cytotoxicity at 10 µM is -11%.

For the compound `NC(=O)C1CCN(Cc2cccc(NC(=O)c3ccsc3)c2)CC1`, the cytotoxicity at 10 µM came out at 18.7%.

As to `Cn1cnc(-c2nc(C(=O)NCC3CCCO3)c3ccccn23)c1` (stereo unspecified), the cytotoxicity at 10 µM was -109%.

For the compound `Cc1cccc(C(=O)N2CC[C@@H]3CN(c4ncccn4)CCO[C@@H]3C2)c1`, the cytotoxicity at 10 µM is -71.6%.

In the case of `CCN1C(=O)[C@]2(CC[C@@H]3CN(S(=O)(=O)CC(C)C)C[C@@H]32)N=C1C`, the cytotoxicity at 10 µM is -78.2%.

Regarding `Cn1cc(C[C@H]2[C@@H](O)CCN2C(=O)c2ccc[nH]2)cn1`, the cytotoxicity at 10 µM is -71.2%.

As to `CCc1ccc(CN(C)c2ccc(-c3nc(COC)no3)cn2)nc1`, the cytotoxicity at 10 µM was -2.68%.

Consider `Cc1n[nH]c(SCC(=O)N[C@@H](C)C(N)=O)n1`, for which the cytotoxicity at 10 µM came to 8.07%.

`O=C(CC1COCCN1)N1CCC(N2CCc3ccccc3C2)CC1` (stereo unspecified): the cytotoxicity at 10 µM is -176%.

In the case of `CN(C)c1nc2c(c(=O)[nH]1)CCN(C(=O)c1ccc(=O)[nH]c1)C2`, the cytotoxicity at 10 µM stood at 10.2%.

For `Cc1nnc(CN(CCc2ccccc2)C2CCN(C)CC2)s1`, the cytotoxicity at 10 µM was found to be 0.219%.

In the case of `CCc1nn(C)c(Cl)c1CN1CCC(c2cc(O)nc(C)n2)CC1`, the cytotoxicity at 10 µM was -9.74%.

Consider `CCn1nc(C)c(C(=O)N2C[C@@H](CN(C)C)[C@@H](CO)C2)c1C`, for which the cytotoxicity at 10 µM worked out at 0.44%.

With `C=C(C)COc1cccc(CN(CC)Cc2noc(C)n2)c1`, the cytotoxicity at 10 µM is -12%.

For `COc1cccc2c1OCC(CNC(=O)Cn1ccnc1C)C2` (stereo unspecified), the cytotoxicity at 10 µM was -150%.

Regarding `CC[C@H]1COCCN1C(=O)c1ccc(OC)c(N2CCOCC2)c1`, the cytotoxicity at 10 µM is 3.89%.

`CCCn1c(C)c(CC(=O)NC(C)(C)CO)c2c1CC(C)(C)CC2=O`: the cytotoxicity at 10 µM is -8.97%.

`CCc1nc(C)c(CN2CCN(c3ncnc4c(C)csc34)CC2)[nH]1`: the cytotoxicity at 10 µM came out at 17.6%.

Take `Cc1cccc(C(C(=O)N2CC(c3ccccn3)C2)N(C)C)c1` (stereo unspecified): the cytotoxicity at 10 µM was -13.1%.

With `Cc1ccc(CN2CCC(Cc3nnc(CO)n3C)CC2)cc1C`, the cytotoxicity at 10 µM came out at 5.19%.

As to `COc1ccc(F)c(CN2CCCC(O)(CNC3CCCCC3)C2=O)c1` (stereo unspecified), the cytotoxicity at 10 µM amounted to 8.28%.

In the case of `Cc1[nH]c(=O)[nH]c(=O)c1CN1CCCC(CCc2ccc(F)c(F)c2)C1` (stereo unspecified), the cytotoxicity at 10 µM turned out to be 1.4%.

As to `CN(CCCc1nccn1C)C(=O)C1CCN(C(=O)C2CCC2)CC1`, the cytotoxicity at 10 µM was -7.12%.

On to `Cc1cncc(C(=O)N2CCCC(O)(CN3CCCC3)C2)c1` (stereo unspecified), for which the cytotoxicity at 10 µM is 10.1%.

As for `COc1cc2cc(C(=O)NC(C)C(=O)O)n(C)c2c(OC)c1OC` (stereo unspecified), the cytotoxicity at 10 µM is -162%.

Consider `Cc1nc2c(c(=O)n1C)CCN(C(=O)CCc1ccccn1)CC2`, for which the cytotoxicity at 10 µM was 14%.

In the case of `CC(C)n1cnnc1CN(C)C(=O)C1CCCN(CC(N)=O)C1` (stereo unspecified), the cytotoxicity at 10 µM was determined as 1.05%.

Regarding `CC(C)NC(=O)[C@@H]1C[C@H](N)CN1C(=O)c1cc2c([nH]c1=O)CCCC2`, the cytotoxicity at 10 µM was found to be 10.5%.

`COc1ccc2c(c1)OCC(CNC(=O)c1ccncc1)C2` (stereo unspecified): the cytotoxicity at 10 µM was -8.63%.

Consider `CS(=O)(=O)N1CCCC(C(=O)Nc2cnn(COCC(F)(F)F)c2)C1` (stereo unspecified), for which the cytotoxicity at 10 µM was -11.5%.

Regarding `CNc1cc(C2CCCN2C(=O)c2ccc3oc(=O)n(C)c3c2)ccn1` (stereo unspecified), the cytotoxicity at 10 µM was 1.68%.

For `Cc1cncc(C2CCCN(C(=O)c3cccn3C)C2)n1` (stereo unspecified), the cytotoxicity at 10 µM is 2.14%.

Take `Fc1ccc(-c2nc(CNCCn3cccn3)cs2)cc1`: the cytotoxicity at 10 µM is -11.2%.

Take `CC(C)c1ccc(OCCC(=O)N2CCCC(C(N)=O)C2)cc1` (stereo unspecified): the cytotoxicity at 10 µM is -11.7%.

`Cc1cccc(C(=O)NC(C)CN2CCCC2=O)n1` (stereo unspecified): the cytotoxicity at 10 µM is -9.51%.

`Cc1cnc(CN2CCCC2c2noc(C)n2)cn1` (stereo unspecified): the cytotoxicity at 10 µM was found to be 3.78%.

Regarding `CCC(CC)NC(=O)Cn1nc(C)nc1-c1ccccc1`, the cytotoxicity at 10 µM was -7.22%.

For `Cc1cc(C(=O)N2CCCC(n3cncn3)C2)c(C)n1C1CC1` (stereo unspecified), the cytotoxicity at 10 µM is -3.32%.

For `CCn1c(C)nnc1CN(C)C1CCN(CCc2ccncc2)C1` (stereo unspecified), the cytotoxicity at 10 µM came out at 3.97%.

`COCCNC(=O)C(C)N1CCN(C)CC1` (stereo unspecified): the cytotoxicity at 10 µM was -1.21%.

Regarding `CC(C)CCN1CCC2(CCCN(c3nncs3)C2)C1` (stereo unspecified), the cytotoxicity at 10 µM was -139%.

In the case of `O=C(c1ccno1)N1CC[C@@H]2O[C@H](COCCN3CCCC3)CC[C@@H]21`, the cytotoxicity at 10 µM was -79.1%.

For `O=C(N1CCCC1)N1CC[C@H]2OCC[C@@]2(COc2ncccc2F)C1`, the cytotoxicity at 10 µM is -151%.

Turning to `Cc1nc(N2CCCC2)nc2c1CCN(Cc1ccsc1)CC2`, the cytotoxicity at 10 µM was -106%.

Regarding `CN(C)[C@@H]1CCN(C(=O)CC2CC2)[C@H]1Cc1cnn(C)c1`, the cytotoxicity at 10 µM was -67.3%.

Regarding `CC(=Cc1ccccc1)CNCc1cccc(C(N)=O)c1`, the cytotoxicity at 10 µM was 6.03%.
